From PubChem BioAssay
Shown are actives, neighbours in structure and some others; about 2% of the full set was active somewhere.
Rpn11 inh: Rpn11 (PSMD14) deubiquitinase inhibitors, primary screen, biochemical, fluorescence polarization, uHTS; 26S proteasome non-ATPase regulatory subunit 14 (Homo sapiens), O00487; human 26S proteasome, Ub4-pepOG fluorescence polarization; 20S core pre-blocked with epoxomicin; inhibition, % at 20 µM; actives 0.59% (n = 360,000); AID 588493, 2011;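 active means inhibition at 20 µM, scaled to each plate's controls, above about 33%, limit read from the data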
Target sequence (O00487 whole entry, looked up): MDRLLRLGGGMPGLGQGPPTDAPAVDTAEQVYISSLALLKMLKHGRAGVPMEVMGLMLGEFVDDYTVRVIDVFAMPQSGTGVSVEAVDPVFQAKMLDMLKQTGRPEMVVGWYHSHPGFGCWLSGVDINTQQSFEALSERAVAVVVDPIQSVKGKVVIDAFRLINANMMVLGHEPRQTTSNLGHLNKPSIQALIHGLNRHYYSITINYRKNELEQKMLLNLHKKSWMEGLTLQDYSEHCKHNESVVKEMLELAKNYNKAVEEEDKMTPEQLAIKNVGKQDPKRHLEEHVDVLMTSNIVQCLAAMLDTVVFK
LMPTP block: LMPTP phosphatase inhibitors, primary screen, biochemical, fluorescence intensity, uHTS; Low molecular weight phosphotyrosine protein phosphatase (Homo sapiens), P24666; recombinant LMPTP-A, OMFP fluorogenic substrate; inhibition, % at 20 µM; actives 0.22% (n = 360,000); AID 651560, 2012;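 active means compounds that cut the enzyme signal by at least half of the control window in the single-dose screen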;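 further: plate controls were DMSO wells with enzyme plus substrate for no effect and substrate without enzyme for full effect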
Target sequence (P24666 whole entry, looked up): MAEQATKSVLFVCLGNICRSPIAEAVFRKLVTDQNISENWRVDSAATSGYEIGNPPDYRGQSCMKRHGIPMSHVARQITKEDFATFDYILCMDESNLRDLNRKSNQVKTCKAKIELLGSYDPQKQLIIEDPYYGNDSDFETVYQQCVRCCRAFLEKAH
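material = LMPTP-A | quantity = 0.625 nM enzyme | reagent = OMFP substrate, 400 µM final | buffer or medium = Bis-Tris pH 6.0, DTT, detergent | detection = endpoint fluorescence intensity from OMFP dephosphorylation | dosing = single 20 µM dose | read-out basis = % inhibition relative to no-enzyme and uninhibited control wells | control set = no-enzyme and uninhibited controls | timing = 50 min at room temperature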
DNMT1 block: human DNMT1 methyltransferase inhibitors, primary screen, biochemical, molecular beacon, fluorescence, HinP1I cleavage, uHTS | DNA (cytosine-5)-methyltransferase 1 (Homo sapiens), P26358 | inhibition (reported as % activation of signal), % at 10 µM | actives 0.83% (n = 360,000) | AID 588458, 2011; in the data active means inhibition above about 50%
Scp-1 inhibitor: Scp-1 phosphatase inhibitors, primary screen, biochemical, colorimetric, uHTS. inhibition, % at 20 µM. actives 0.88% (n = 340,000). Recombinant Scp1, phosphopeptide, malachite green phosphate absorbance;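 active means inhibition above about 50% at 20 µM, limit read from the data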;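 further: plate controls were DMSO wells with enzyme for no effect and wells lacking enzyme for full effect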
Target sequence (Q9GZU7 76-261 limits assumed): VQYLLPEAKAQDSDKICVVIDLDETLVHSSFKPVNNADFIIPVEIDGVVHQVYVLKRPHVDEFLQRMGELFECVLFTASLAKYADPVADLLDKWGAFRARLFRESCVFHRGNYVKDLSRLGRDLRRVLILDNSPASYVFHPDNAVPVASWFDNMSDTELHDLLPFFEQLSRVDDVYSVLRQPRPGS
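Test system – truncated SCP-1 phosphatase (76-261aa) · Reagent – Phosphorylated 17-residue peptide substrate · Incubation – 45 min room-temperature reaction, 5 min colour, 30 min stabiliser · Detection – colorimetric phosphate reagent with accelerator and stabiliser, absorbance at 630 nm · Measure – % inhibition at 20 µM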
STEP block: STEP phosphatase inhibitors, primary screen, biochemical, fluorescence intensity, uHTS; recombinant STEP, OMFP fluorogenic substrate; inhibition, % at 20 µM; actives 0.25% (n = 360,000); AID 588621, 2011;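 active means inhibition at 20 µM, scaled per plate between control wells, above about 37%, limit read from the data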;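 further: 0% = DMSO with enzyme and substrate and 100% = substrate only without enzyme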
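Material: STEP (striatal-enriched tyrosine phosphatase) enzyme, cell-free | Medium: 50 mM Bis-Tris pH 6.0 with 2.5 mM DTT and 0.005% Tween 20 | Read-out: Percent inhibition scaled to no-enzyme and uninhibited-enzyme controls, plate-pattern corrected | Signal: Fluorescence read at 480 nm ex / 540 nm em | Times: 20 min reaction, room temperature, in the dark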
Rpn11 inh conf: Rpn11 (PSMD14) deubiquitinase inhibitors, confirmation, biochemical, fluorescence polarization, single concentration; shares compounds with Rpn11 inh; purified human 26S proteasome, Ub4-pepOG fluorescence polarization; proteasome pretreated with epoxomicin; inhibition, % at 20 µM; actives 29% (n = 1,900); AID 602318, 2012
MMP-2 inh: MMP-2 enzyme inhibition, confirmation, counter-screen for RPN11 inhibitor project, biochemical, fluorescence, single concentration; actives 4% (n = 1,900); recombinant MMP-2, FRET peptide cleavage fluorescence; inhibition, % at 20 µM; shares compounds with Rpn11 inh; AID 602330, 2012;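 further: human MMP-2 activated beforehand with APMA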
Thrombin FP: bovine thrombin protease inhibition, confirmation, counter-screen for Rpn11 inhibitor project, biochemical, fluorescence polarization, single concentration; shares compounds with Rpn11 inh; bovine thrombin cleavage of Ub4-pepOG; inhibition, % at 20 µM; actives 13% (n = 1,900); AID 602333, 2012;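 active means mean inhibition at least 40% at 20 µM, or signal 3 deviations below plate average, so some actives read negative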;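 further: plate controls were thrombin with DMSO for no effect and buffer wells lacking thrombin for full effect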
The depositor's hits bear a star; . = no result shown; + = active, no number. Unless noted, no stated cut-off is given here; in the data, active means inhibition above about 40%; inactive means the rest.

SMILES	Rpn11 inh	LMPTP block	DNMT1 block	Scp-1 inhibitor	STEP block	Rpn11 inh conf	MMP-2 inh	Thrombin FP
O=[N+]([O-])c1ccc(O)c(/C=N/NC2=NS(=O)(=O)c3ccccc32)c1	49*	1	3	-9	-5	90*	22	30
O=C(Cn1c2ccccc2c(=O)c2ccccc21)N/N=C/c1cc([N+](=O)[O-])ccc1N1CCCCC1	59*	1	10	3	4	18	-10	17
COc1cccc(OC)c1C(=O)NC(=S)Nc1ccc2c(c1)Cc1ccccc1-2	+	2	-3	-22	-1	-7	36	-9
O=C(Nc1nc(-c2ccccn2)cs1)c1ccco1	11	6	13	-5	4	.	.	.
CCC(CO)Oc1cc(NC(=O)c2ccc(N)cc2)c2ncn(C(C)C)c2c1 (stereo unspecified)	43*	2	-7	5	-2	44*	13	-4
CCOC1=C/C(=C/c2c(N)n3nc(S(=O)(=O)CC)sc3nc2=O)C=CC1=O	74*	0	5	-6	3	65*	-8	46*
O=C1NCCCc2c1oc1cc(Br)c(O)c(Br)c21	0	-6	2	-5	0	.	.	.
Cc1nc2sc(-c3ccccc3)cc2c(=O)[nH]1	48*	0	-3	2	-4	10	-24	-1
Cc1ccc(S(=O)(=O)N2CCCCC2)cc1NC(=O)COC(=O)c1ccc(=O)[nH]c1	3	-1	1	-7	-1	.	.	.
O=C(CSc1nnc(-c2ccco2)o1)c1ccc([N+](=O)[O-])cc1	36*	2	-1	-7	1	-11	-39	-23
Cc1ccc(S(=O)(=O)CC(=O)c2cc3cccc(C)c3oc2=O)cc1	4	-1	5	-5	0	.	.	.
O=C(NC1CCCCC1)OC1CC2CC1[C@H]1CCCCN1C2=O (stereo partly specified)	.	-1	.	.	.	.	.	.
CCC/C=C/c1ccc(CN2C(C)C(=O)N(Cc3cn(CCC4OCCCO4)nn3)CCS2(=O)=O)cc1 (stereo unspecified)	4	0	7	.	0	.	.	.
O=C(NCCSCc1ccccc1)c1ccc(C2SCC(=O)N2Cc2ccccc2)cc1 (stereo unspecified)	57*	4	-12	-5	4	43*	27	16
O=C(CN1CCCCC1)Nc1ccc(N2CCCCCC2)cc1	88*	5	-13	-5	-2	-5	-35	-5
O=C1Nc2c(Cl)cccc2C1=O	0	1	-23	.	4	.	.	.
CCN1C(=NCc2ccco2)N[C@@H](c2cccc(C(F)(F)F)c2)C(C(=O)OC)=C1C	28	-1	3	4	-2	.	.	.
CCCCC(CC)C1OCC(C[N+]2(C)CCOCC2)O1 (stereo unspecified)	6	-1	3	31	0	.	.	.
C=CCCC(=O)N1CCCC(C(=O)c2cccc(OC)c2)C1 (stereo unspecified)	1	-1	0	1	-2	.	.	.
COc1cc(/C=C2\C=CC(=O)O2)cc(OC)c1	38*	1	1	-12	3	22	-4	9
COc1ccc(CNC(=O)CN(C(=O)c2csnn2)c2ccc3c(c2)OCCO3)cc1	2	-1	0	-15	-2	.	.	.
Cn1cnnc1SCC(=O)Nc1ccc2nc(SCc3ccccc3)sc2c1	64*	1	-6	-1	-1	-7	-8	-6
O=C(NC(=S)Nc1cccc(O)c1)C1CCCCC1	2	-1	1	7	-3	.	.	.
CCOC(=O)c1ccc(S(=O)(=O)N2CCN(C(=O)c3cccc(S(=O)(=O)N4CC(C)OC(C)C4)c3)CC2)cc1 (stereo unspecified)	-5	2	7	12	3	.	.	.
Cc1cccc(NS(=O)(=O)c2cc3c(cc2C)n(C)c(=O)c(=O)n3C)c1	-4	-1	1	0	4	.	.	.
SMILES	Rpn11 inh	LMPTP block	DNMT1 block	Scp-1 inhibitor	STEP block	Rpn11 inh conf	MMP-2 inh	Thrombin FP
COc1ccc(C(C)=O)cc1Cn1c(C)c(C(=O)NC2CC2)sc1=O	1	0	-3	.	0	.	.	.
Cc1nc(S/C(=C\c2ccc(-c3ccc(C(=O)O)c(Cl)c3)o2)C(=O)O)n[nH]1	67*	10	91*	83*	26	197*	22	24
COc1ccc2cc(C(=O)C3CCCN(Cc4cnc(N5CCOCC5)s4)C3)ccc2c1 (stereo unspecified)	42*	3	-4	-2	2	0	-20	6
S=c1[nH]nc(-c2cc(-c3ccccc3)n[nH]2)n1/N=C/c1c(Cl)cccc1Cl	47*	30	27	4	0	87*	45*	52*
CC(C)Nc1nc(Oc2ccc(=O)n(-c3ccccc3)n2)nc(N(C)C)n1	44*	-3	-10	-7	0	5	-7	2
Nc1[nH]n(-c2ccccc2)c(=O)c1N=Nc1ccccc1[N+](=O)[O-]	2	0	-3	-5	-1	.	.	.
O=C(O)c1ccccc1C=NNc1ccc([N+](=O)[O-])cn1	2	-1	3	-5	0	.	.	.
CN(CC(=O)NCc1ccc(F)cc1)S(=O)(=O)c1ccc2c(c1)n(C)c(=O)c(=O)n2C	-4	-1	0	-7	-2	.	.	.
CCn1cc(C(=O)NCc2ccccc2F)c(=O)c2ccc(C)nc21	-1	-1	3	-12	1	.	.	.
